Measured values collected from several papers.
Target: Mitogen-activated protein kinase kinase kinase 2 (MAP3K2, Homo sapiens, UniProt Q9Y2U5)
Residues used in one study (Q9Y2U5 1-619): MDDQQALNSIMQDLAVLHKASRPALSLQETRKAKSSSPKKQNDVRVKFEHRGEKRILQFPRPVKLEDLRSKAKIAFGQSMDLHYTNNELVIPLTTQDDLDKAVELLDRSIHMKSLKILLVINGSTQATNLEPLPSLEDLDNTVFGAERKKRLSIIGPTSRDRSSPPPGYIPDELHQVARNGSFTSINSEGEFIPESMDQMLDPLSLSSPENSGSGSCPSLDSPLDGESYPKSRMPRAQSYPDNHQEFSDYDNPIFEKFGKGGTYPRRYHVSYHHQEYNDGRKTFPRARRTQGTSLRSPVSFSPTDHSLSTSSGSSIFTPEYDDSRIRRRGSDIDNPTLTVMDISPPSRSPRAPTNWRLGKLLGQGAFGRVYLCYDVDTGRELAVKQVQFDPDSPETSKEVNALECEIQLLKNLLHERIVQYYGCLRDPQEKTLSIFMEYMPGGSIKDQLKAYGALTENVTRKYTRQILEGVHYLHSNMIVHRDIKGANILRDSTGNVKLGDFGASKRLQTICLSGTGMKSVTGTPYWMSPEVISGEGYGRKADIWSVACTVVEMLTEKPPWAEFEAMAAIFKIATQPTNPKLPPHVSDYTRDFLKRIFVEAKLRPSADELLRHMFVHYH

CN1CCN(C(=O)c2ccc(NC(=O)Nc3ccc(N(C)c4ccnc(Nc5ccc(CS(C)(=O)=O)cc5)n4)cc3)cc2)CC1  remaining binding (binding; competition with immobilised ligand; 1 µM): 38%
COc1ccc2oc(-c3ccc4nc(N)oc4c3)c/c(=N\c3ccccc3NC(=O)CCN)c2c1  remaining binding (binding; 1 µM): 101%
C1=C/COCc2cc(ccc2OCCN2CCCC2)Nc2nccc(n2)-c2cccc(c2)COC/1  remaining binding (binding; 0.1 µM): 38%
CC(C)S(=O)(=O)c1ccc2nccc(Nc3ccc4sc(C5CCCC5)nc4c3)c2c1  activity vs control (enzyme activity; inhibitor; 1 µM): 103%
CCCCC(=O)Nc1ccc(-c2ccc3ncn(CCC)c(=O)c3c2)cn1  remaining binding (binding; competition with immobilised ligand; 0.5 µM): 100%
Cc1cc(O)c(-c2ccc([C@@H](C)CN(C)C)cc2)c2c1[nH]c(=O)c1sccc12  inhibition (enzyme activity; inhibitor; 0.1 µM): -1.76%
C=CC(=O)N1CCC([C@@H]2CCNc3c(C(N)=O)c(-c4ccc(Oc5ccccc5)cc4)nn32)CC1  inhibition (enzyme activity; inhibitor; 1 µM): 39%
C#Cc1cc(-c2cc(Nc3nc(N[C@@H](C)c4ccc(F)cn4)ncc3Cl)n[nH]2)ccc1C=O  inhibition (enzyme activity; inhibitor; 0.2 µM): 55.2%
CO[C@@H]1[C@H](N(C)C(=O)c2ccccc2)C[C@H]2O[C@]1(C)n1c3ccccc3c3c4c(c5c6ccccc6n2c5c31)C(=O)NC4  inhibition (enzyme activity; inhibitor; 1 µM): 94%
COc1ccc2[nH]c3c4[nH]c5ccc(OC)cc5c4c4c(c3c2c1)C(=O)NC4=O  remaining binding (binding; competition with immobilised ligand; 1 µM): 85%
